Laboratory results published in PMC3646568 (Protein and peptide letters, 2012).
Where two headings read alike, the source gives them in different places.

Key:
VEGFR-3 (Homo sapiens) = VEGFR-3 (Homo sapiens) (UniProt P35916); settings: cited from earlier work
VEGFR-2-Fc = settings: cited from earlier work
[1] = test system: VEGF or basic fibroblast growth factor (bFGF); settings: cited from earlier work
[2] = test system: Primary human lung lymphatic endothelial cells (h-LECs); experiment: Scratch wound cell migration assay, h-LECs; assay type: cell-based; settings: 100 ng/mL VEGF-C stimulation, 24 h
How it was run: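 Confluent h-LECs held serum-free for 24 h, rinsed with DMEM, and scratched with a pipette tip. Washed with PBS, then kept 24 h in experimental medium with 100 ng/mL VEGF-C ± test peptide. Fixed in 4% paraformaldehyde; cells migrating past the scratch counted in ≥3 fields per well, three wells per condition.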

[3] = biological target: VEGFR3-AP (a VEGFR-3 fusion protein); settings: fully processed VEGF-C binding to VEGFR3-AP; cited from earlier work
[4] = biological target: T1, recombinant mouse VEGFR-3-Fc (mouse, UniProt P35917 25-775); experiment: SPR
T1 sequence (looked up): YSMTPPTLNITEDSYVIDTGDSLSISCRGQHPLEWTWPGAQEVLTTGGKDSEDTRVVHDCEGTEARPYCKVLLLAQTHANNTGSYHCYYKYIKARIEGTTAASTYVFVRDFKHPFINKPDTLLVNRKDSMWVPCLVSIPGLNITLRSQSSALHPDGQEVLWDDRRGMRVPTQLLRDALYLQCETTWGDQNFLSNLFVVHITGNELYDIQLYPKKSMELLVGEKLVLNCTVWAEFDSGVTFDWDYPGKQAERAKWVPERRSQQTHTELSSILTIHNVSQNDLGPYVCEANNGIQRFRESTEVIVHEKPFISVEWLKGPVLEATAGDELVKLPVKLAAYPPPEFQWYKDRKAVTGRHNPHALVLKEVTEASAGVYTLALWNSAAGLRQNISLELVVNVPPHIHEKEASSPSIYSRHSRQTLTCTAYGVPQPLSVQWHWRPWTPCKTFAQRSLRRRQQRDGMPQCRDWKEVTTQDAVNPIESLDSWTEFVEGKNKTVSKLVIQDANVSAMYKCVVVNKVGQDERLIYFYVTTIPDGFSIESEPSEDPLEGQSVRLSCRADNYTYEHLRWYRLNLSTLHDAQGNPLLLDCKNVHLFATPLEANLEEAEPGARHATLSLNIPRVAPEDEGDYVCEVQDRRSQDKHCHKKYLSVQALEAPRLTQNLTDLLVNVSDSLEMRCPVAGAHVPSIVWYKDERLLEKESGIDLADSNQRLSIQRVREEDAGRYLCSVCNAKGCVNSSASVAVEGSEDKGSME

recombinant VEGFR-3-Fc = assay type: binding, mouse; settings: pull-down
How it was run: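 GST-fused endostatin-containing fragments were incubated with recombinant VEGFR-3-Fc and a range of VEGF-C concentrations. Receptor–ligand complexes were recovered by pull-down and probed by western blot with anti-VEGFR-3 antibody.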

VEGF-C (from UniProt P49767)
Kd (VEGFR-3 (Homo sapiens)): 1 nM

endostatin
Block of interaction of VEGF-A and VEGFR-2-Fc (VEGFR-2-Fc; 10-min preincubation of endostatin with VEGFR-2-Fc): blocks the interaction of VEGF-A and VEGFR-2-Fc in a dose-dependent manner | Dissociation rate of VEGFR-2-Fc from VEGF and its receptor complex (VEGFR-2-Fc; endostatin 10 μg/mL): does not affect the dissociation rate | Binding to VEGF or bFGF [1]: does not bind to VEGF or basic fibroblast growth factor (bFGF)

B1: VEGF-C: vascular endothelial growth factor C, recombinant; literature KD for fully processed VEGF-C (protein)
chain: FESGLDLSDAEPDAGEATAYASKDLEEQLRSVSSVDELMTVLYPEYWKMYKCQLRKGGWQHNREQANLNSRTEETIKFAAAHYNTEILKSIDNEWRKTQCMPREVCIDVGKEFGVATNTFFKPPCVSVYRCGGCCNSEGLQCMNTSTSYLSKTLFEITVPLSQGPKPVTISFANHTSCRCMSKLDVYRQVHSIIRR
Repopulation of the scratch surface [2]: approximately 50% | Kd [3]: 1 nM

LEQKAASCHNSYIVLCIENSFMTSFSK [murine endostatin peptide (mEP)]
koff [4]: 0.672 s⁻¹ | kon [4]: 1.41e+07 M⁻¹ s⁻¹

B2: GST-endostatin-containing fragments: GST-endostatin-containing fragments (protein)
chain: HTHQDFQPVLHLVALNTPLSGGMRGIRGADFQCFQQARAVGLSGTFRAFLSSRLQDLYSIVRRADRGSVPIVNLKDEVLSPSWDSLFSGSQGQLQPGARIFSFDGRDVLRHPAWPQKSVWHGSDPSGRRLMESYCETWRTETTGATGQASSLLSGRLLEQKAASCHNSYIVLCIENSFMTSFSK
modifications: left off: GST, end not stated, kept
Binding of GST-endostatin-containing fragment to VEGFR-3-Fc (recombinant VEGFR-3-Fc; western blot with anti-VEGFR-3 antibody, absence of VEGF-C and low concentration of VEGF-C (lanes 1 and 2)): able to bind VEGFR-3-Fc | Binding of GST-endostatin-containing fragment to VEGFR-3-Fc (recombinant VEGFR-3-Fc; western blot, VEGF-C at a higher concentration (lane 3)): diminished
